{"source": "ChEMBL document CHEMBL4229460", "about": "“Design and biological evaluation of novel hybrids of 1, 5-diarylpyrazole and Chrysin for selective COX-2 inhibition” (Bioorg Med Chem, 2018)", "key": {"HeLa [1]": {"test_system": "HeLa", "test": "Disruption of mitochondrial membrane potential in human HeLa cells assessed as collapse of the mitochondrial membrane potential at 2.5 uM after 12 hrs by JC1 staining based flow cytometry (reference value: 0.768%)", "assay_type": "functional"}, "HeLa [2]": {"test_system": "HeLa", "test": "Induction of apoptosis in human HeLa cells assessed as necrotic cells at 5 uM after 36 hrs by Annexin-V-FITC/propidium iodide staining based flow cytometry (reference value: 1.12%)", "assay_type": "functional", "in_short": "(§1)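 HeLa cells in DMEM with 10% FBS, penicillin/streptomycin, 37 °C, 5% CO₂; seeded 2 × 10⁵ cells/well in six-well plates, treated at 0, 1.25, 2.5, 5 and 10 μM for 24 h, or at 5 μM for 12, 24, 36 or 48 h. Cells trypsinized, washed in ice-cold PBS, stained in binding buffer with Annexin V-FITC and PI for 10 min in the dark, then analyzed by flow cytometry.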"}, "HeLa [3]": {"test_system": "HeLa", "test": "Induction of apoptosis in human HeLa cells assessed as necrotic cells at 10 uM after 24 hrs by Annexin-V-FITC/propidium iodide staining based flow cytometry (reference value: 0.242%)", "assay_type": "functional", "in_short": "(§2)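 HeLa seeded at 2 × 10⁵ cells/well. Dose series was 0, 1.25, 2.5, 5 and 10 μM for 24 h; time course was 5 μM for 12, 24, 36 or 48 h. Trypsinized and washed in ice-cold PBS, then stained in binding buffer with Annexin V-FITC and PI for 10 min in the dark. Flow cytometry scored early (Annexin⁺/PI⁻) and late (Annexin⁺/PI⁺) apoptotic cells.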"}, "HeLa [4]": {"test_system": "HeLa", "test": "Induction of apoptosis in human HeLa cells assessed as late apoptotic cells at 1.25 uM after 24 hrs by Annexin-V-FITC/propidium iodide staining based flow cytometry (reference value: 1.72%)", "assay_type": "functional", "in_short": "as §2"}, "MCF7": {"test_system": "MCF7", "test": "Antiproliferative activity against human MCF7 cells after 48 hrs by MTT assay", "assay_type": "functional, cell-based", "details": "MCF7, 48 h"}, "[5]": {"target": "Prostaglandin G/H synthase 1 (Homo sapiens, UniProt P23219)", "sequence (P23219 whole entry)": "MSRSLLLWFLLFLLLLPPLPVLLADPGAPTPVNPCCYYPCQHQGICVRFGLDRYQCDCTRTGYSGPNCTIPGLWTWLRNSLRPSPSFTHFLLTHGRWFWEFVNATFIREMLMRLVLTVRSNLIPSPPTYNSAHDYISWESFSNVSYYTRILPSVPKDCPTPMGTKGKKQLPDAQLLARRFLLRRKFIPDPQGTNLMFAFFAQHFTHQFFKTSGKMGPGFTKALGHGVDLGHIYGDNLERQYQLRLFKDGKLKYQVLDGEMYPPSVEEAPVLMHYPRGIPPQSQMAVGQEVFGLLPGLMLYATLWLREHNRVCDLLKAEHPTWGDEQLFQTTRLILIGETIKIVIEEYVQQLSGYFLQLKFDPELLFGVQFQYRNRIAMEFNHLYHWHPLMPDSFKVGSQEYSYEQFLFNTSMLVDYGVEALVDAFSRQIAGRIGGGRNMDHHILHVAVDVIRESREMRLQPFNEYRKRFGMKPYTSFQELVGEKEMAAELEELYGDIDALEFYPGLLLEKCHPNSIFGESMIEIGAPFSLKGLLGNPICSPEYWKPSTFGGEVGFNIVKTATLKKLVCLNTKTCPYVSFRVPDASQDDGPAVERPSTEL", "test": "Inhibition of COX1 (unknown origin) using arachidonic acid as substrate pretreated for 10 mins followed by substrate addition and measured after 2 mins by ELISA", "assay_type": "ADME"}, "HeLa [6]": {"test_system": "HeLa", "test": "Induction of apoptosis in human HeLa cells assessed as necrotic cells at 5 uM after 24 hrs by Annexin-V-FITC/propidium iodide staining based flow cytometry (reference value: 0.242 to 1.12%)", "assay_type": "functional", "in_short": "as §1"}, "HeLa [7]": {"test_system": "HeLa", "test": "Induction of apoptosis in human HeLa cells assessed as late apoptotic cells at 5 uM after 24 hrs by Annexin-V-FITC/propidium iodide staining based flow cytometry (reference value: 1.72 to 2.57%)", "assay_type": "functional", "in_short": "as §2"}, "Homo sapiens": {"species": "Homo sapiens", "test": "Selectivity index, ratio of IC50 for COX1 (unknown origin) to ratio of IC50 for COX2 (unknown origin)", "in_short": "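Enzyme ELISA kit: COX-1 or COX-2 preincubated with compound at 0, 1, 10 or 100 μM for 10 min at 37 °C in 0.1 M Tris-HCl pH 8.0, 5 mM EDTA, 2 mM phenol, 1 μM heme. Started with 100 μM arachidonic acid for 2 min at 37 °C, stopped with 1 M HCl. PGH₂ reduced by stannous chloride; PGF2α read by enzyme immunoassay at 450 nm. Index taken as the ratio of the COX IC50 values.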"}, "HeLa [8]": {"test_system": "HeLa", "test": "Induction of apoptosis in human HeLa cells assessed as live cells at 5 uM after 48 hrs by Annexin-V-FITC/propidium iodide staining based flow cytometry (reference value: 95.1%)", "assay_type": "functional", "in_short": "as §2"}, "HeLa [9]": {"test_system": "HeLa", "test": "Cell cycle arrest in human HeLa cells assessed as accumulation at G2/M phase at 10 uM after 24 hrs by propidium iodide staining based flow cytometry (reference value: 21.45%)", "assay_type": "functional"}, "HeLa [10]": {"test_system": "HeLa", "test": "Cell cycle arrest in human HeLa cells assessed as accumulation at S phase at 1.25 uM after 24 hrs by propidium iodide staining based flow cytometry (reference value: 18.16%)", "assay_type": "functional"}, "HeLa [11]": {"test_system": "HeLa", "test": "Cell cycle arrest in human HeLa cells assessed as accumulation at G2/M phase at 5 uM after 24 hrs by propidium iodide staining based flow cytometry (reference value: 21.45%)", "assay_type": "functional"}, "HeLa [12]": {"test_system": "HeLa", "test": "Cell cycle arrest in human HeLa cells assessed as accumulation at G1 phase after 24 hrs by propidium iodide staining based flow cytometry", "assay_type": "functional"}, "HeLa [13]": {"test_system": "HeLa", "test": "Cell cycle arrest in human HeLa cells assessed as accumulation at S phase at 10 uM after 24 hrs by propidium iodide staining based flow cytometry (reference value: 18.16%)", "assay_type": "functional"}, "HeLa [14]": {"test_system": "HeLa", "test": "Disruption of mitochondrial membrane potential in human HeLa cells assessed as intact mitochondrial membrane at 5 uM after 12 hrs by JC1 staining based flow cytometry (reference value: 99.2%)", "assay_type": "functional"}, "HeLa [15]": {"test_system": "HeLa", "test": "Induction of apoptosis in human HeLa cells assessed as late apoptotic cells at 10 uM after 24 hrs by Annexin-V-FITC/propidium iodide staining based flow cytometry (reference value: 1.72%)", "assay_type": "functional", "in_short": "as §2"}, "HeLa [16]": {"test_system": "HeLa", "test": "Induction of apoptosis in human HeLa cells assessed as late apoptotic cells at 5 uM after 48 hrs by Annexin-V-FITC/propidium iodide staining based flow cytometry (reference value: 2.57%)", "assay_type": "functional", "in_short": "as §2"}, "HEK-293T": {"test_system": "HEK-293T", "test": "Cytotoxicity against human 293T cells after 48 hrs by MTT assay", "assay_type": "cell-based"}, "HeLa [17]": {"test_system": "HeLa", "test": "Induction of apoptosis in human HeLa cells assessed as necrotic cells at 1.25 uM after 24 hrs by Annexin-V-FITC/propidium iodide staining based flow cytometry (reference value: 0.242%)", "assay_type": "functional", "in_short": "as §2"}, "HeLa [18]": {"test_system": "HeLa", "test": "Cell cycle arrest in human HeLa cells assessed as accumulation at G1 phase at 5 uM after 24 hrs by propidium iodide staining based flow cytometry (reference value: 55.51%)", "assay_type": "functional"}, "HeLa [19]": {"test_system": "HeLa", "test": "Cell cycle arrest in human HeLa cells assessed as accumulation at S phase at 2.5 uM after 24 hrs by propidium iodide staining based flow cytometry (reference value: 18.16%)", "assay_type": "functional"}, "HeLa [20]": {"test_system": "HeLa", "test": "Induction of apoptosis in human HeLa cells assessed as live cells at 2.5 uM after 24 hrs by Annexin-V-FITC/propidium iodide staining based flow cytometry (reference value: 94.6%)", "assay_type": "functional", "in_short": "as §2"}, "HeLa [21]": {"test_system": "HeLa", "test": "Disruption of mitochondrial membrane potential in human HeLa cells assessed as collapse of the mitochondrial membrane potential at 5 uM after 12 hrs by JC1 staining based flow cytometry (reference value: 0.768%)", "assay_type": "functional"}, "HeLa [22]": {"test_system": "HeLa", "test": "Disruption of mitochondrial membrane potential in human HeLa cells assessed as intact mitochondrial membrane at 1.25 uM after 12 hrs by JC1 staining based flow cytometry (reference value: 99.2%)", "assay_type": "functional"}, "HeLa [23]": {"test_system": "HeLa", "test": "Induction of apoptosis in human HeLa cells assessed as early apoptotic cells at 5 uM after 24 hrs by Annexin-V-FITC/propidium iodide staining based flow cytometry (reference value: 1.24 to 2.98%)", "assay_type": "functional", "in_short": "as §2"}, "HeLa [24]": {"test_system": "HeLa", "test": "Induction of apoptosis in human HeLa cells assessed as live cells at 5 uM after 36 hrs by Annexin-V-FITC/propidium iodide staining based flow cytometry (reference value: 95.1%)", "assay_type": "functional", "in_short": "as §2"}}}
{"compound": "COc1ccc(-c2cc(COC(=O)COc3cc(O)c4c(=O)cc(-c5ccccc5)oc4c3)nn2-c2ccc(C)cc2)cc1", "values": [{"measurement": "Activity", "setting": "HeLa [1]", "value": 5.61, "unit": "%"}, {"measurement": "Activity", "setting": "HeLa [2]", "value": 2.08, "unit": "%"}, {"measurement": "Activity", "setting": "HeLa [3]", "value": 0.325, "unit": "%"}, {"measurement": "Activity", "setting": "HeLa [4]", "value": 5.16, "unit": "%"}, {"measurement": "IC50", "setting": "MCF7", "value": 3.23, "unit": "µM"}, {"measurement": "IC50", "setting": "[5]", "value": 47.5, "unit": "µM"}, {"measurement": "Activity", "setting": "HeLa [6]", "value": "0.073 - 0.427%"}, {"measurement": "Activity", "setting": "HeLa [7]", "value": "0.9 - 7.15%"}, {"measurement": "Ratio IC50", "setting": "Homo sapiens", "value": 206}, {"measurement": "Activity", "setting": "HeLa [8]", "value": 18.1, "unit": "%"}, {"measurement": "Activity", "setting": "HeLa [9]", "value": 5.24, "unit": "%"}, {"measurement": "Activity", "setting": "HeLa [10]", "value": 17.96, "unit": "%"}, {"measurement": "Activity", "setting": "HeLa [11]", "value": 8.16, "unit": "%"}, {"measurement": "Activity", "setting": "HeLa [12]", "value": "Dose-dependent effect"}, {"measurement": "Activity", "setting": "HeLa [13]", "value": 14.82, "unit": "%"}, {"measurement": "Activity", "setting": "HeLa [14]", "value": 90.5, "unit": "%"}, {"measurement": "Activity", "setting": "HeLa [15]", "value": 11.5, "unit": "%"}, {"measurement": "Activity", "setting": "HeLa [16]", "value": 7.54, "unit": "%"}, {"measurement": "IC50", "setting": "HEK-293T", "value": 194, "unit": "µM"}, {"measurement": "Activity", "setting": "HeLa [17]", "value": 1.18, "unit": "%"}, {"measurement": "Activity", "setting": "HeLa [18]", "value": 72.83, "unit": "%"}, {"measurement": "Activity", "setting": "HeLa [19]", "value": 18.61, "unit": "%"}, {"measurement": "Activity", "setting": "HeLa [20]", "value": 74.5, "unit": "%"}, {"measurement": "Activity", "setting": "HeLa [21]", "value": 9.32, "unit": "%"}, {"measurement": "Activity", "setting": "HeLa [22]", "value": 96.5, "unit": "%"}, {"measurement": "Activity", "setting": "HeLa [23]", "value": "31.6 - 34.7%"}, {"measurement": "Activity", "setting": "HeLa [24]", "value": 48.7, "unit": "%"}]}
